≈ marks a conversion by molar mass, not a printed value.
Legend:
[1] = Partition coefficient, logD of the compound at pH 7.4 by HPLC analysis; type: physicochemical; conditions: octanol/water
[2] = Kinetic solubility in pH 6.5 phosphate buffer incubated for 30 mins by nephelometry; type: physicochemical; conditions: read-out: Kinetic_solubility
Procedure, shortened: (§1)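 DMSO stocks (10 mg/mL) diluted into pH 6.5 phosphate buffer or 0.01 M HCl (about pH 2.0) at 1% final DMSO. After 30 min, a solubility range was determined by nephelometry.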

[3] = Kinetic solubility in pH 2.0 0.01M HCl buffer incubated for 30 mins by nephelometry; type: physicochemical; conditions: read-out: Kinetic_solubility; procedure, shortened: as §1
[4] = Intrinsic clearance in human liver microsomes in presence of NADPH-regenerating system incubated over 60 mins; type: ADME, Microsome; conditions: read-out: CLH
Procedure, shortened: (§2)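 Compounds incubated at 37 °C with liver microsomes at 0.4 mg/mL protein. Reaction started by adding an NADPH-regenerating system and quenched with acetonitrile containing diazepam internal standard at several time points over 60 min. No-NADPH controls were quenched at 2, 30 and 60 min.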

Albumin = Albumin (Homo sapiens, UniProt P02768); assay: Protein binding to human albumin by HPLC analysis; type: ADME; conditions: isolated protein
Procedure, shortened: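 Binding estimated chromatographically using a gradient HPLC method derived from the Valko approach.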

Schistosoma mansoni [5] = assay: Antischistosomal activity against Schistosoma mansoni infected in NMRI mouse assessed as reduction in total adult worm burden at 400 mg/kg, po administered as single dose starting on day 49 post-infection and measured at 28 days post treatment relative to control; type: functional; design: scale not given: the % may be the effect or the level left
HFF = assay: Cytotoxicity in HFF assessed as reduction in cell viability up to 50 uM incubated for 24 hrs by Alamar blue sye based assay; conditions: human
Procedure, shortened: (§3)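 Cells maintained in D10 medium were grown to confluence, then exposed to increasing compound concentrations (0–100 μM) for 24 h. Alamar blue (10 mM) was then added for 4 h, and viability was read as fluorescence.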

U2OS = assay: Cytotoxicity in human U2OS assessed as reduction in cell viability up to 50 uM incubated for 24 hrs by Alamar blue sye based assay; procedure, shortened: as §3
HEK-293T = assay: Cytotoxicity in human HEK293T assessed as reduction in cell viability up to 50 uM incubated for 24 hrs by Alamar blue sye based assay; procedure, shortened: as §3
[6] = Cytotoxicity in human HC04 assessed as reduction in cell viability up to 50 uM incubated for 24 hrs by Alamar blue sye based assay; procedure, shortened: as §3
[7] = Intrinsic clearance in mouse liver microsomes in presence of NADPH-regenerating system incubated over 60 mins; type: ADME, Microsome; conditions: read-out: CLH; procedure, shortened: as §2
Schistosoma mansoni [8] = assay: Antischistosomal activity against Schistosoma mansoni infected in mouse assessed as reduction in juvenile worm burden at 200 mg/kg, po administered as single dose relative to control; type: functional; design: scale not given: the % may be the effect or the level left
Procedure, shortened: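 Female NMRI mice, 4 weeks old, infected subcutaneously with about 100 S. mansoni cercariae. Juvenile-stage treatment was a single oral dose on day 21 post-infection in 7% v/v Tween 80 / 3% v/v ethanol (10 mL/kg). Untreated infected mice (n = 8) served as controls. Necropsy by CO2 21 days post-treatment, with worms picked, sexed and counted.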

Schistosoma mansoni [9] = assay: Antischistosomal activity against Schistosoma mansoni infected in mouse assessed as reduction in adult worm burden at 400 mg/kg, po administered as single dose relative to control; type: functional; design: scale not given: the % may be the effect or the level left
Schistosoma japonicum [10] = assay: Antischistosomal activity against Schistosoma japonicum infected in mouse assessed as reduction in adult worm burden at 400 mg/kg, po administered as single dose relative to control; type: functional; design: scale not given: the % may be the effect or the level left
Schistosoma haematobium = assay: Antischistosomal activity against Schistosoma haematobium infected in mouse assessed as reduction in adult worm burden at 400 mg/kg, po administered as single dose relative to control; type: functional; design: scale not given: the % may be the effect or the level left
Schistosoma mansoni [11] = assay: Antischistosomal activity against Schistosoma mansoni; type: functional, organism-based
Schistosoma japonicum [12] = assay: Antischistosomal activity against Schistosoma japonicum; type: functional, organism-based

Albumin, sequence (P02768 whole entry): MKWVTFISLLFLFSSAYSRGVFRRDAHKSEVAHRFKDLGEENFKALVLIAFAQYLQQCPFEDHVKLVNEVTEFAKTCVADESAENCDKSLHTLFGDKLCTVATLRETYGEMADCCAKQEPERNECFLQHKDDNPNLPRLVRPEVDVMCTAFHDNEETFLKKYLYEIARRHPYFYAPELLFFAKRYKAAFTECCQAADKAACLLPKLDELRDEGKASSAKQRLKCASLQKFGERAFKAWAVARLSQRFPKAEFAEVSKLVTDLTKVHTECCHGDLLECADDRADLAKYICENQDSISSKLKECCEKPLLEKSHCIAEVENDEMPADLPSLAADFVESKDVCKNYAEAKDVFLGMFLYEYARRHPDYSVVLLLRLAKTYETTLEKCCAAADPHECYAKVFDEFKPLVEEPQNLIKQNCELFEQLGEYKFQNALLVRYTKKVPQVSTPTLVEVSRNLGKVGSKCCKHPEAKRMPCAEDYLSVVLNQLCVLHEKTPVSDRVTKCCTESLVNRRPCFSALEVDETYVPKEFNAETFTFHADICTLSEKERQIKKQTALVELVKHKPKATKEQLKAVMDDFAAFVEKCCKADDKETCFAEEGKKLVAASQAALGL

SMILES | logD [1] | solubility kinetic at 0.5 h [2] [µg/mL] | solubility kinetic at 0.5 h [3] [µg/mL] | microsomal CLint [4] [µL/min/mg] | PPB (Albumin) [%] | Activity (Schistosoma mansoni [5]) [%] | Activity (HFF) | Activity (U2OS) | Activity (HEK-293T) | Activity [6] | microsomal CLint [7] [µL/min/mg] | Activity (Schistosoma mansoni [8]) [%] | Activity (Schistosoma mansoni [9]) [%] | Activity (Schistosoma japonicum [10]) [%] | Activity (Schistosoma haematobium) [%] | IC50 (Schistosoma mansoni [11]) [µM] | IC50 (Schistosoma japonicum [12]) [µM]
O=C(O)CNC(=O)COc1ccc([C@H]2CC[C@]3(CC2)OOC2(O3)C3CC4CC(C3)CC2C4)cc1 (some centres not stated) | 3 | 12.5 to 25 (≈ 26.5 to 53 µM) | < 3.1 | < 7 | 98.5 | 76 | Non-Toxic | Non-Toxic | Non-Toxic | Non-Toxic | – | – | – | – | – | – | –
O=C(O)COc1ccc([C@H]2CC[C@]3(CC2)OOC2(O3)C3CC4CC2CC(C3)C4(F)F)cc1 (some centres not stated) | 2.9 | < 1.6 | 12.5 to 25 (≈ 27.7 to 55.5 µM) | 23 | 99.4 | 57 | – | – | – | – | 130 | – | – | – | – | – | –
CC(=O)NC1C2CC3CC1CC(C2)C31OO[C@]2(CC[C@@H](c3ccc(OCC(=O)O)cc3)CC2)O1 (some centres not stated) | 1.8 | 3.1 to 6.3 (≈ 6.57 to 13.4 µM) | 12.5 to 25 (≈ 26.5 to 53 µM) | 10 | 98.2 | 0 | – | – | – | – | < 7 | – | – | – | – | – | –
CC(C)(Oc1ccc([C@H]2CC[C@]3(CC2)OOC2(O3)C3CC4CC(C3)CC2C4)cc1)C(=O)O (some centres not stated) | 3.1 | < 1.6 | 3.1 to 6.3 (≈ 7 to 14.2 µM) | < 7 | > 99.5 | 48 | – | – | – | – | 7 | – | – | – | – | – | –
O=C(O)c1cccc([C@H]2CC[C@]3(CC2)OOC2(O3)C3CC4CC(C3)CC2C4)c1 (some centres not stated) | 3 | < 1.6 | < 1.6 | 12 | 98.9 | 63 | – | – | – | – | 30 | – | – | – | – | – | –
CS(=O)(=O)O.NC1C2CC3CC1CC(C2)C31OO[C@]2(CC[C@@H](c3ccc(OCC(=O)O)cc3)CC2)O1 (some centres not stated) | 1.4 | 6.3 to 12.5 | < 1.6 | 13 | 94.2 | 30 | – | – | – | – | 8 | – | – | – | – | – | –
CS(=O)(=O)O.O=C(O)CNCc1ccc([C@H]2CC[C@]3(CC2)OOC2(O3)C3CC4CC(C3)CC2C4)cc1 (some centres not stated) | 3.3 | < 12.5 | < 6.3 | < 7 | 97.6 | 90 | Non-Toxic | Non-Toxic | Non-Toxic | Non-Toxic | 10 | – | – | – | – | – | –
O=C(O)COc1ccc([C@H]2CC[C@]3(CC2)OOC2(O3)C3CC4CC2CC(C3)C4=O)cc1 (some centres not stated) | 1.9 | < 1.6 | 50 to 100 (≈ 117 to 233 µM) | – | 97.8 | 24 | – | – | – | – | – | – | – | – | – | – | –
O=C(O)CN1CCC(Oc2ccc([C@H]3CC[C@]4(CC3)OOC3(O4)C4CC5CC(C4)CC3C5)cc2)CC1 (some centres not stated) | – | – | – | < 7 | – | 75 | Non-Toxic | Non-Toxic | Non-Toxic | Non-Toxic | < 7 | – | – | – | – | – | –
O=C(O)COc1ccc([C@H]2CC[C@]3(CC2)OOC2(O3)C3CC4CC(C3)CC2C4)cc1C(=O)O (some centres not stated) | 1.9 | < 3.1 | > 100 | < 7 | 99.1 | 0 | – | – | – | – | 8 | – | – | – | – | – | –
O=C(O)CCCCOc1ccc([C@H]2CC[C@]3(CC2)OOC2(O3)C3CC4CC(C3)CC2C4)cc1 (some centres not stated) | 4 | < 1.6 | < 1.6 | < 7 | > 99.5 | 51 | – | – | – | – | 13 | – | – | – | – | – | –
CCOC(=O)COc1ccc([C@H]2CC[C@]3(CC2)OOC2(O3)C3CC4CC(C3)CC2C4)cc1 (some centres not stated) | > 5.3 | < 1.6 | < 0.78 | – | 98.9 | 60 | – | – | – | – | – | – | – | – | – | – | –
O=C([O-])C1CCN(CCOc2ccc([C@H]3CC[C@]4(CC3)OOC3(O4)C4CC5CC(C4)CC3C5)cc2)CC1.[Na+] (some centres not stated) | 3.8 | 3.1 to 6.3 | < 1.6 | < 7 | 98 | 0 | – | – | – | – | 9 | – | – | – | – | – | –
CS(=O)(=O)NC(=O)COc1ccc([C@H]2CC[C@]3(CC2)OOC2(O3)C3CC4CC(C3)CC2C4)cc1 (some centres not stated) | 3 | < 1.6 | 6.3 to 12.5 (≈ 12.8 to 25.4 µM) | < 7 | – | 53 | – | – | – | – | 12 | – | – | – | – | – | –
CS(=O)(=O)O.O=C(O)C1CN(Cc2ccc([C@H]3CC[C@]4(CC3)OOC3(O4)C4CC5CC(C4)CC3C5)cc2)C1 (some centres not stated) | – | 6.3 to 12.5 | < 1.6 | 7 | – | 43 | – | – | – | – | 10 | – | – | – | – | – | –
O=C(O)COc1ccc([C@H]2CC[C@]3(CC2)OOC2(O3)C3CC4CC(C3)CC2C4)cc1Cl (some centres not stated) | 3.2 | < 3.1 | 3.1 to 6.3 (≈ 6.91 to 14 µM) | < 7 | > 99.5 | 84 | Non-Toxic | Non-Toxic | Non-Toxic | Non-Toxic | 8 | – | – | – | – | – | –
O=C(O)c1cc([C@H]2CC[C@]3(CC2)OOC2(O3)C3CC4CC(C3)CC2C4)ccc1O (some centres not stated) | 3 | < 1.6 | > 100 | 108 | – | 36 | – | – | – | – | 20 | – | – | – | – | – | –
O=C(O)CCCOc1ccc([C@H]2CC[C@]3(CC2)OOC2(O3)C3CC4CC(C3)CC2C4)cc1 (some centres not stated) | 3.6 | < 3.1 | < 1.6 | < 7 | > 99.5 | 55 | – | – | – | – | 8 | – | – | – | – | – | –
O=C(O)COc1c(Cl)cc([C@H]2CC[C@]3(CC2)OOC2(O3)C3CC4CC(C3)CC2C4)cc1Cl (some centres not stated) | 3.3 | < 3.1 | 3.1 to 6.3 (≈ 6.41 to 13 µM) | – | – | 32 | – | – | – | – | – | – | – | – | – | – | –
O=C(O)COc1ccc([C@H]2CC[C@]3(CC2)OOC2(O3)C3CC4CC2CC(C3)C4O)cc1 (some centres not stated) | 1.7 | < 1.6 | 25 to 50 (≈ 58.1 to 116 µM) | < 7 | 98.5 | 14 | – | – | – | – | < 7 | – | – | – | – | – | –
CS(=O)(=O)O.CS(=O)(=O)O.O=C(O)CNCc1ccc([C@H]2CC[C@]3(CC2)OOC2(O3)C3CC4CC2CC(C3)N4)cc1 (some centres not stated) | 1.6 | > 100 | 50 to 100 | < 7 | – | 41 | – | – | – | – | < 7 | – | – | – | – | – | –
C[C@H]1[C@@H](O)O[C@@H]2O[C@@]3(C)CC[C@H]4[C@H](C)CC[C@@H]1[C@@]24OO3 [ARTENIMOL] | – | – | – | – | – | 66 | – | – | – | – | – | – | – | – | – | – | –
O=C(O)c1ccc([C@H]2CC[C@]3(CC2)OOC2(O3)C3CC4CC(C3)CC2C4)cc1 (some centres not stated) | 3 | < 3.1 | < 1.6 | – | 98.8 | – | – | – | – | – | – | 100 | – | – | – | – | –
O=C(O)COc1ccc([C@H]2CC[C@]3(CC2)OOC2(O3)C3CC4CC(C3)CC2C4)cc1 (some centres not stated) | 2.9 | < 1.6 | 6.3 to 12.5 (≈ 15.2 to 30.2 µM) | – | – | – | – | – | – | – | – | 84 | 80 | 69 | 86 | 44 | 39
CS(=O)(=O)O.O=C(O)COc1ccc([C@H]2CC[C@]3(CC2)OOC2(O3)C3CC4CC2CC(C3)N4)cc1 (some centres not stated) | 1.3 | 3.1 to 6.3 | < 1.6 | 35 | – | 29 | – | – | – | – | 27 | – | – | – | – | – | –
